The structures appear in SMILES notation. Activity calls are given as the source filed them. The rule behind the calls is not given here.

The record followed here is ChEMBL document CHEMBL1155990, “Synthesis of novel pyrazole carboxamide derivatives and discovery of modulators for apoptosis or autophagy in A549 lung cancer cells” (2009).

For assay [1], the system named is A549. As to the kind of experiment: Anticancer activity against human A549 lung cancer cells assessed as decrease in cell viability at 20 uM after 48 hrs relative to control by MTT assay. The format is functional. Put shortly: (§1)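 A549 cells exposed to compound in culture medium; viability measured by MTT assay and expressed as % of untreated control (100%).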
A general note: Tetrazolium dyes change colour on reduction, which living cells bring about.

Assay [2] relates to A549. As to the kind of experiment: Anticancer activity against human A549 lung cancer cells assessed as decrease in cell viability at 10 uM after 24 hrs relative to control by MTT assay. The format is functional. Put shortly: as §1
The subject of assay [3] is A549. As to the kind of experiment: Anticancer activity against human A549 lung cancer cells assessed as decrease in cell viability at 20 uM after 24 hrs relative to control by MTT assay. It counts as functional, cell-based. An outline of the steps: as §1
Assay [4] deals with A549. The experiment in a line: Anticancer activity against human A549 lung cancer cells assessed as decrease in cell viability at 10 uM after 48 hrs relative to control by MTT assay. It counts as functional. An outline of the steps: as §1
For assay [5], the system named is A549. The experiment in a line: Induction of necrosis in human A549 lung cancer cells assessed as LDH activity at 20 uM after 48 hrs. The format is functional, cell-based. Put shortly:
(§2)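 A549 cells treated at 10 or 20 µM for 48 h; LDH activity measured in culture medium as necrosis marker; compared with control, n = 4.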

For assay [6], the system named is A549. As to the kind of experiment: Induction of necrosis in human A549 lung cancer cells assessed as LDH activity at 10 uM after 48 hrs. It counts as functional, cell-based. An outline of the steps:
as §2

Assay [7] deals with A549. The experiment in a line: Effect on human A549 lung cancer cell morphology assessed as rounding and detachment of cells at 20 uM after 48 hrs relative to control by inverted phase contrast microscopy. The format is functional, cell-based. An outline of the steps: (§3)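 A549 cells treated at 20 µM; morphology photographed at 200× under an inverted phase contrast microscope.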

Assay [8] deals with A549. The experiment in a line: Effect on human A549 lung cancer cell morphology assessed as vacuolation of cells at 20 uM after 24 hrs by inverted phase contrast microscopy. It counts as functional, cell-based. Put shortly: as §3
Assay [9] relates to A549. As to the kind of experiment: Induction of autophagy in human A549 lung cancer cells assessed as acidic vesicle level at 20 uM after 24 hrs by acridine orange staining. It counts as functional, cell-based. An outline of the steps: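 A549 cells treated 24 h; acidic cellular compartment volume visualized by acridine orange staining under fluorescence microscope (200×); compared with control, n = 3.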

For assay [10], the system named is A549. As to the kind of experiment: Effect on human A549 lung cancer cell morphology assessed as rounding and detachment of cells at 20 uM after 24 hrs by inverted phase contrast microscopy. It counts as functional, cell-based. Put shortly: as §3
For assay [11], the system named is A549. As to the kind of experiment: Induction of apoptosis in human A549 lung cancer cells assessed as nuclear DNA fragmentation at 20 uM after 48 hrs by hoechst 33258 staining. It counts as functional, cell-based. Put shortly: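 A549 cells treated at 20 µM for 48 h; chromatin condensation and DNA fragmentation visualized by Hoechst 33258 staining under fluorescence microscope (200×); compared with control, n = 3.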

Assay [12] deals with A549. The experiment in a line: Effect on human A549 lung cancer cell morphology assessed as vacuolation of cells at 20 uM after 48 hrs relative to control by inverted phase contrast microscopy. The format is functional, cell-based. Put shortly: as §3

For the molecule `CC(C)(C)c1ccc(Cn2nc(-c3ccccc3)cc2C(=O)NCCc2ccc(F)cc2)cc1`, the result in assay [1], in [2], in assay [3] and in assay [4] was inactive.
For `CC(C)(C)c1ccc(Cn2nc(-c3ccccc3)cc2C(=O)NCCc2ccccc2)cc1`, the outcome in assay [1], in [2], in [3] and in [4] was inactive.
Consider `CC(C)(C)c1ccc(Cn2nc(-c3ccc(Cl)cc3)cc2C(=O)NCCc2ccccc2F)cc1`, for which the result in assay [1], in assay [2], in assay [3], in assay [7], in assay [8] and in assay [9] was Active. Also, the result in assay [4] was Active. The result in assay [5] and in [6] was inactive.
Consider `COc1cccc(CCNC(=O)c2cc(-c3ccccc3)nn2Cc2ccc(C(C)(C)C)cc2)c1`, for which the result in [1], in assay [2], in assay [3] and in [4] was inactive.
`COc1cccc(CCNC(=O)c2cc(-c3ccc(Cl)cc3)nn2Cc2ccc(C(C)(C)C)cc2)c1`: the Activity in assay [1] stood at 10.43%; in [2], 45.52%; in assay [4], 24.07%. In addition, the outcome in assay [5] and in [6] was inactive. Also, the result in assay [10], in [3], in [7] and in [11] was Active.
As for `CC(C)(C)c1ccc(Cn2nc(-c3ccccc3)cc2C(=O)NCCc2ccccc2F)cc1`, the outcome in [1], in assay [2], in assay [3] and in [4] was inactive.
Take `CC(C)(C)c1ccc(Cn2nc(-c3ccc(Cl)cc3)cc2C(=O)NCCc2ccccc2)cc1`: the outcome in assay [5] and in assay [6] was inactive. In addition, the Activity in assay [2] was found to be 59.32%; in assay [4], 44.46%. The outcome in assay [10], in assay [3], in [7] and in assay [11] was Active.
For the molecule `CC(C)(C)c1ccc(Cn2nc(-c3ccc(Cl)cc3)cc2C(=O)NCCc2ccc(F)cc2)cc1`, the result in assay [5] and in assay [6] was inactive. The result in assay [2], in assay [12], in [3], in assay [8], in assay [9] and in assay [4] was Active.
